# Results collected from several papers.
# Cell line: HeLa
# Observed: cell growth or viability
# Technique: MTT
Structure (SMILES),setting,quantity,value
Cc1cc(NC(=O)C=Cc2ccccc2)cc(-c2ccnc(N3CCOCC3)c2)c1,5 µM,inhibition,16.2%
O=C(Nc1cccc([N+](=O)[O-])c1)c1cccs1,,IC50,282 µM
O=C(CCc1ccccc1)Nc1cc(-c2ccnc(N3CCC(O)CC3)c2)ccn1,5 µM,inhibition,82.9%
[NH2][Pt]([NH2])([Cl])[Cl],72 h,IC50,6.8 µM
C=C(COCc1ccc(F)cc1)[C@@H]1CC[C@@H](C)C[C@H]1OCc1ccc(F)cc1,"10 µM, 72 h",inhibition,32.8%
C[C@H](CCC(=O)O)[C@H]1CC[C@H]2[C@@H]3CC[C@@H]4C[C@H](O)CC[C@]4(C)[C@H]3CC[C@]12C,72 h,IC50,56 µM
C=C(COCc1ccc(OC)cc1)[C@@H]1CC[C@@H](C)C[C@H]1OCc1ccc(OC)cc1,"30 µM, 72 h",inhibition,60.6%
COc1cccc2c1C(=O)c1c(O)c3c(c(O)c1C2=O)C[C@@](O)(C(=O)CO)C[C@@H]3O[C@H]1C[C@H](N)[C@H](O)[C@H](C)O1,,GI50,4.21 µM
O=c1c(C=NNC(=S)Nc2ccccc2)coc2ccccc12,48 h,IC50,91.9 µM
C[C@@H]1CC[C@@H]([C@@](C)(O)Cn2cnc3ccccc32)[C@H](OCc2ccccc2)C1,"30 µM, 72 h",inhibition,86.3%
O=C(C=Cc1ccccc1)Nc1cccc(-c2ccnc(N3CCC(CO)CC3)c2)c1,5 µM,inhibition,73.1%
COC(=O)COc1c(Cc2cc(C(C)(C)CC(C)(C)C)cc(-n3nc4ccccc4n3)c2OCC(=O)OC)cc(C(C)(C)CC(C)(C)C)cc1-n1nc2ccccc2n1,,GI50,8.12 µM
Cc1cccc(/C=C/C(=O)Nc2cc(-c3ccnc(N4CCOCC4)c3)ccn2)c1,5 µM,inhibition,72%
O=C(Nc1cccc([N+](=O)[O-])c1)c1ccco1,,IC50,637 µM
O=C(C=Cc1ccc(F)cc1)Nc1cc(-c2ccnc(N3CCC(O)CC3)c2)ccn1,5 µM,inhibition,67.2%
COc1ccc(COC[C@@](O)(CNCc2ccc(F)cc2)[C@@H]2CC[C@@H](C)C[C@H]2OCc2ccc(OC)cc2)cc1,"30 µM, 72 h",inhibition,99.1%
O=C(C=Cc1ccccc1)Nc1cc(-c2ccnc(N3CCC(O)CC3)c2)ccn1,72 h,IC50,0.0741 µM
COc1ccc(COC[C@@](O)(CNCc2ccccc2)[C@@H]2CC[C@@H](C)C[C@H]2OCc2ccc(OC)cc2)cc1,"30 µM, 72 h",inhibition,97.4%
